Data reported in paper PMC9579399 (Clinical and Translational Science, 2022).

Test system: healthy Chinese male subjects
Assay: Safety evaluation
Format: in vivo, human
Details: n = 49 per group
Outline: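 AEs recorded throughout the study by investigators, including laboratory tests (hematology, biochemistry, urinalysis), vital signs, physical exams, 12-lead ECG and injection site reactions. Subjects with AEs followed until return to normal or baseline. Incidence calculated as subjects with at least one AE divided by total subjects.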

CCCCCCCCCCCCCCCC(=O)N[C@@H](CCC(=O)NCCCC[C@H](NC(=O)[C@H](C)NC(=O)[C@H](C)NC(=O)[C@H](CCC(N)=O)NC(=O)CNC(=O)[C@H](CCC(=O)O)NC(=O)[C@H](CC(C)C)NC(=O)[C@H](Cc1ccc(O)cc1)NC(=O)[C@H](CO)NC(=O)[C@H](CO)NC(=O)[C@@H](NC(=O)[C@H](CC(=O)O)NC(=O)[C@H](CO)NC(=O)[C@@H](NC(=O)[C@H](Cc1ccccc1)NC(=O)[C@@H](NC(=O)CNC(=O)[C@H](CCC(=O)O)NC(=O)[C@H](C)NC(=O)[C@@H](N)Cc1cnc[nH]1)[C@@H](C)O)[C@@H](C)O)C(C)C)C(=O)N[C@@H](CCC(=O)O)C(=O)N[C@@H](Cc1ccccc1)C(=O)N[C@H](C(=O)N[C@@H](C)C(=O)N[C@@H](Cc1c[nH]c2ccccc12)C(=O)N[C@@H](CC(C)C)C(=O)N[C@H](C(=O)N[C@@H](CCCNC(=N)N)C(=O)NCC(=O)N[C@@H](CCCNC(=N)N)C(=O)NCC(=O)O)C(C)C)[C@@H](C)CC)C(=O)O [Victoza, Liraglutide]
incidence of AEs (percentage of subjects with at least one AE): 32.7% | incidence of TRAEs (percentage of subjects with at least one TRAE): 24.5% | Number of events (AEs) (single 0.6 mg s.c.): 19 | Number of events (TRAEs) (single 0.6 mg s.c.): 12
